Experimental data as given in ChEMBL document CHEMBL3779815, “Synthesis of newer 1,2,3-triazole linked chalcone and flavone hybrid compounds and evaluation of their antimicrobial and cytotoxic activities” (Eur J Med Chem, 2016).
In brackets after ≈: the same amount, converted by molar mass.

Legend:
[1] = system: Staphylococcus aureus; test: Antibacterial activity against Staphylococcus aureus […] after 18 to 24 hrs by micro-dilution method; assay type: functional
[2] = system: Enterococcus faecalis; test: Antibacterial activity against Enterococcus faecalis ATCC 29212 after 18 to 24 hrs by micro-dilution assay; assay type: functional
[3] = system: Escherichia coli; test: Antibacterial activity against Escherichia coli ATCC 35218 after 18 to 24 hrs by micro-dilution method; assay type: functional
[4] = system: Pseudomonas aeruginosa; test: Antibacterial activity against Pseudomonas aeruginosa […] after 18 to 24 hrs by micro-dilution method; assay type: functional
[5] = system: Shigella boydii; test: Antibacterial activity against Shigella boydii clinical isolate after 18 to 24 hrs by micro-dilution method; assay type: functional
[6] = system: Klebsiella pneumoniae; test: Antibacterial activity against Klebsiella pneumoniae ATCC 27736 after 18 to 24 hrs by micro-dilution method; assay type: functional
[7] = system: Candida albicans; test: Antifungal activity against Candida albicans ATCC 90028 after 18 to 24 hrs by micro-dilution method; assay type: functional
How it was run: (§1)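 Microdilution MIC run as the antibacterial protocol but on Sabouraud dextrose […] pH 7.3±0.2; compounds 100 to 0.78 μg/mL in twofold steps; saline-prepared inocula 1-2 × 10⁷ cfu/mL, 0.01 mL added; 37 °C aerobic, 18-24 h; MIC read as lowest concentration without visible growth or turbidity; fluconazole reference.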

[8] = system: Candida albicans; test: Antifungal activity against Candida albicans clinical isolate after 18 to 24 hrs by micro-dilution method; assay type: functional; how it was run: as §1
[9] = system: Candida tropicalis; test: Antifungal activity against Candida tropicalis ATCC 750 after 18 to 24 hrs by micro-dilution method; assay type: functional; how it was run: as §1
[10] = system: Candida parapsilosis; test: Antifungal activity against Candida parapsilosis ATCC 22019 after 18 to 24 hrs by micro-dilution method; assay type: functional; conditions: Lodderomyces parapsilosis; how it was run: as §1
[11] = system: Cryptococcus neoformans; test: Antifungal activity against Cryptococcus neoformans clinical isolate after 18 to 24 hrs by micro-dilution method; assay type: functional; how it was run: as §1
[12] = system: Arthrodermataceae; test: Antifungal activity against Dermatophyte clinical isolate after 18 to 24 hrs by micro-dilution method; assay type: functional; how it was run: as §1
[13] = system: Aspergillus niger; test: Antifungal activity against Aspergillus niger clinical isolate after 18 to 24 hrs by micro-dilution method; assay type: functional; how it was run: as §1
[14] = system: Aspergillus fumigatus; test: Antifungal activity against Aspergillus fumigatus clinical isolate after 18 to 24 hrs by micro-dilution method; assay type: functional; how it was run: as §1
[15] = system: Plasmodium falciparum; test: Antimalarial activity against erythrocytic stage of chloroquine sensitive Plasmodium falciparum 3D7 assessed as inhibition of parasitemia after 48 hrs by Giemsa staining based microscopic analysis; assay type: functional, organism-based; conditions: 3D7, 48 h
How it was run: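 Asynchronous culture on human O⁺ erythrocytes, 1-1.5% parasitemia, 4% hematocrit, RPMI-1640 with HEPES, NaHCO₃, glutamine, gentamycin, Albumax II; drug 0.10-100 μg/mL, 48 h, 37 °C, medium changed at 24 h; triplicate wells; Giemsa thin smears, about 4,000 erythrocytes counted at 1,000X; % parasitemia inhibition versus control gives IC50.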

[16] = Cytotoxicity against human HuH7 cells after 72 hrs by MTT assay; assay type: cell-based, Huh-7
How it was run: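 Huh-7 cells, 4 × 10³/well in DMEM with 10% FBS and penicillin-streptomycin-glutamine; eight 2-fold dilutions 100-0.78 μg/mL, 72 h; MTT added 2-4 h, then isopropanol/Triton X-100/HCl solubilization 2 h dark, RT; absorbance 570 nm; CC50 as mean of at least two experiments in duplicate.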

MIC [1] [µg/mL]	MIC [2] [µg/mL]	MIC [3] [µg/mL]	MIC [4] [µg/mL]	MIC [5] [µg/mL]	MIC [6] [µg/mL]	MIC [7] [µg/mL]	MIC [8] [µg/mL]	MIC [9] [µg/mL]	MIC [10] [µg/mL]	MIC [11] [µg/mL]	MIC [12] [µg/mL]	MIC [13] [µg/mL]	MIC [14] [µg/mL]	IC50 [15] [µg/mL]	SMILES	CC50 at 72 h [16] [µg/mL]
> 100	100 (≈ 136 µM)	> 100	> 100	100 (≈ 136 µM)	> 100	> 100	> 100	> 100	> 100	> 100	> 100	> 100	> 100	10.9 (≈ 14.8 µM)	COc1cc(O)c(C(=O)/C=C/c2ccc(OCc3cn(-c4ccc(F)c(Cl)c4)nn3)c(OCc3cn(-c4ccc(F)c(Cl)c4)nn3)c2)c(OC)c1	> 100
> 100	100 (≈ 192 µM)	100 (≈ 192 µM)	> 100	> 100	> 100	12.5 (≈ 23.9 µM)	12.5 (≈ 23.9 µM)	6.25 (≈ 12 µM)	12.5 (≈ 23.9 µM)	12.5 (≈ 23.9 µM)	12.5 (≈ 23.9 µM)	25 (≈ 47.9 µM)	25 (≈ 47.9 µM)	11 (≈ 21.1 µM)	COc1cc(O)c(C(=O)/C=C/c2ccc(OC)c(OCc3cn(-c4ccc(Cl)cc4)nn3)c2)c(OC)c1	> 100
12.5 (≈ 17.8 µM)	6.25 (≈ 8.9 µM)	6.25 (≈ 8.9 µM)	12.5 (≈ 17.8 µM)	6.25 (≈ 8.9 µM)	12.5 (≈ 17.8 µM)	6.25 (≈ 8.9 µM)	6.25 (≈ 8.9 µM)	12.5 (≈ 17.8 µM)	12.5 (≈ 17.8 µM)	6.25 (≈ 8.9 µM)	12.5 (≈ 17.8 µM)	25 (≈ 35.6 µM)	25 (≈ 35.6 µM)	8.86 (≈ 12.6 µM)	COc1cc(O)c(C(=O)/C=C/c2ccc(OCc3cn(-c4ccc(F)cc4F)nn3)c(OCc3cn(-c4ccc(F)cc4F)nn3)c2)c(OC)c1	> 100
100 (≈ 191 µM)	25 (≈ 47.8 µM)	50 (≈ 95.5 µM)	> 100	12.5 (≈ 23.9 µM)	> 100	> 100	> 100	> 100	> 100	> 100	> 100	50 (≈ 95.5 µM)	50 (≈ 95.5 µM)	9.54 (≈ 18.2 µM)	COc1cc(O)c(C(=O)/C=C/c2ccc(OC)c(OCc3cn(-c4ccc(F)cc4F)nn3)c2)c(OC)c1	> 100

More lines, now with the values behind:

SMILES	MIC [1] [µg/mL]	MIC [2] [µg/mL]	MIC [3] [µg/mL]	MIC [4] [µg/mL]	MIC [5] [µg/mL]	MIC [6] [µg/mL]	MIC [7] [µg/mL]	MIC [8] [µg/mL]	MIC [9] [µg/mL]	MIC [10] [µg/mL]	MIC [11] [µg/mL]	MIC [12] [µg/mL]	MIC [13] [µg/mL]	MIC [14] [µg/mL]	IC50 [15] [µg/mL]	CC50 at 72 h [16] [µg/mL]
COc1cc(O)c(C(=O)/C=C/c2ccc(OCc3cn(-c4ccc(Cl)cc4)nn3)c(OCc3cn(-c4ccc(Cl)cc4)nn3)c2)c(OC)c1	> 100	> 100	100 (≈ 143 µM)	> 100	> 100	100 (≈ 143 µM)	> 100	> 100	> 100	> 100	> 100	> 100	> 100	> 100	12.8 (≈ 18.2 µM)	> 100
COc1cc(O)c(C(=O)/C=C/c2ccc(OCc3cn(-c4ccccc4Cl)nn3)c(OCc3cn(-c4ccccc4Cl)nn3)c2)c(OC)c1	> 100	> 100	> 100	> 100	> 100	> 100	> 100	> 100	> 100	> 100	> 100	> 100	> 100	> 100	8.38 (≈ 12 µM)	> 100
COc1cc(O)c(C(=O)/C=C/c2ccc(OC)c(OCc3cn(-c4ccccc4Cl)nn3)c2)c(OC)c1	25 (≈ 47.9 µM)	25 (≈ 47.9 µM)	50 (≈ 95.8 µM)	100 (≈ 192 µM)	12.5 (≈ 23.9 µM)	> 100	6.25 (≈ 12 µM)	12.5 (≈ 23.9 µM)	6.25 (≈ 12 µM)	12.5 (≈ 23.9 µM)	12.5 (≈ 23.9 µM)	12.5 (≈ 23.9 µM)	12.5 (≈ 23.9 µM)	12.5 (≈ 23.9 µM)	8.03 (≈ 15.4 µM)	> 100
COc1cc(O)c(C(=O)/C=C/c2ccc(OCc3cn(-c4ccc(F)cc4Cl)nn3)c(OCc3cn(-c4ccc(F)cc4Cl)nn3)c2)c(OC)c1	> 100	> 100	> 100	100 (≈ 136 µM)	> 100	> 100	> 100	> 100	> 100	> 100	> 100	> 100	> 100	> 100	8.55 (≈ 11.6 µM)	> 100
